Here are results for six compounds from ChEMBL document CHEMBL1148068, “Bistramides A, B, C, D, and K: a new class of bioactive cyclic polyethers from Lissoclinum bistratum” (J Nat Prod, 1994).

The test system of experiment [1] is KB. The experiment can be described thus: Cytotoxicity against human KB cells after 72 hrs by MTT assay. The format is functional, cell-based. The procedure, abridged:
(§1)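 Cells were seeded in microtiter plates at 0.1 × 10^3 cells/ml. Growth was estimated at 72 h by MTT conversion to formazan. Values are means of 3 experiments.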

For experiment [2], the system named is P388. The experiment in a line: Cytotoxicity against mouse P388 cells after 72 hrs by MTT assay. The format is functional, cell-based. The settings on record: P388, 72 h. The procedure, abridged:
as §1

For experiment [3], the system named is P388. The experiment in a line: Cytotoxicity against mouse doxorubicin resistant P388 cells after 72 hrs by MTT assay. As to conditions: P388, 72 h. The format is functional, cell-based. In outline:
as §1

Experiment [4] relates to B16. The experiment can be described thus: Cytotoxicity against mouse B16 cells after 72 hrs by MTT assay. The format is functional, cell-based. As to conditions: B16, 72 h. The procedure, abridged: as §1
Experiment [5] deals with HT-29. The experiment can be described thus: Cytotoxicity against human HT-29 cells after 72 hrs by MTT assay. The format is functional, cell-based. As to conditions: HT-29, 72 h. In outline:
as §1

Experiment [6] is described as follows: Cytotoxicity against human NSCLC-N6 cells after 72 hrs by MTT assay. The settings on record: NSCLC-N6, 72 h. The format is functional, cell-based. The procedure, abridged:
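Cells originated from a nude-mouse graft and were cultured in RPMI 1640 with 5% fetal calf serum, penicillin, streptomycin and 2 mM glutamine. They were seeded in microtiter plates at 0.1 × 10^3 cells/ml. Growth was read by MTT-to-formazan conversion at 72 h. Values are means of 3 experiments.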

Experiment [7] in a line: Cell cycle arrest in human NSCLC-N6 cells assessed as reduction in accumulation at S phase by flow cytometry. The format is functional, cell-based. The procedure, abridged: (§2)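 NSCLC-N6 cells were grown in RPMI 1640 with 5% FCS, penicillin, streptomycin and 2 mM glutamine. 0.8 × 10^3 cells were cultured in flasks with or without compound for 48 h. Medium was removed and cells stained in situ with Vindelov solution. DNA content of 2000 nuclei was measured by flow cytometry to give DNA histograms.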

A short description of experiment [8]: Cell cycle arrest in human NSCLC-N6 cells assessed as increase in accumulation at G2M phase by flow cytometry. The format is functional, cell-based. In outline:
as §2

Experiment [9] relates to NSCLC-N6. The experiment in a line: Induction of polyploidy in human NSCLC-N6 cells assessed as 4N chromosome levels at 1 ug/ml by DNA cytogram. The format is functional, cell-based. The procedure, abridged:
as §2

In experiment [10] the test system is P388. The experiment can be described thus: Antitumor activity against mouse P388 cells xenografted mouse at 0.4 mg/kg, ip administered as 3 doses. The format is functional. The settings on record: route intraperitoneal.
Experiment [11] can be described thus: Antitumor activity against human NSCLC-N6 cells xenografted mouse at 20 mg/kg, iv administered as 4 doses measured after 30 days. The format is functional. The procedure, abridged: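 Nude mice carried sc NSCLC-N6 xenografts, serially passaged as mechanically dispersed tumour (about 1 g in 4.8 ml saline, 0.2 ml per mouse). Six mice per group were treated once tumours reached 50–200 mm3. Each received 20 mg/kg iv on days 1, 5, 9 and 11 (4 doses), in physiological saline with 2% DMSO.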

Experiment [12] can be described thus: Cell cycle arrest in human NSCLC-N6 cells assessed as accumulation at G1 phase by flow cytometry. The format is functional, cell-based. In outline: as §2
A short description of experiment [13]: Antitumor activity against human NSCLC-N6 cells xenografted mouse at 10 mg/kg/day, ip administered for 16 days measured after 30 days. The format is functional. The settings on record: route intraperitoneal. The procedure, abridged:
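NSCLC-N6 tumour maintained by serial sc transplant in nude mice: 0.2 ml of a suspension from about 1 g of mechanically dispersed excised tumour in 4.8 ml sterile saline. Groups of six mice were treated once tumours reached 50–200 mm3. Dosing was 10 mg/kg ip daily on days 1–16, in physiological saline with 2% DMSO.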

≈ marks a conversion by molar mass, not a printed value. Calls of active or inactive are those of the source. The rule behind the calls is not given here.

With `C/C=C/C(=O)C[C@H]1CC[C@H](C)[C@H](CC(=O)NC[C@H](O)[C@H](C)C(=O)NCCC[C@H]2O[C@@]3(CCC[C@H](CC[C@H](C)/C=C(\C)[C@H](C)O)O3)CC[C@@H]2C)O1` [BISTRAMIDE A], the IC50 turned out to be 0.53 µg/mL (≈ 0.752 µM) in experiment [1]; 0.2 µg/mL (≈ 0.284 µM) in [2]; 0.05 µg/mL (≈ 0.0709 µM) in experiment [3]; 0.1 µg/mL (≈ 0.142 µM) in experiment [4]; 0.32 µg/mL (≈ 0.454 µM) in experiment [5]; 0.03 µg/mL (≈ 0.0426 µM) in experiment [6]. For the same compound, the result in experiment [7], in experiment [8] and in experiment [9] was Active. Further, in experiment [10], the T/C is listed as 118%.

On to `CCCC(=O)CC1CCC(C)C(CC(=O)NCC(O)C(C)C(=O)NCCCC2OC3(CCCC(CCC(C)/C=C(\C)C(C)O)O3)CCC2C)O1` (stereo unspecified) [BISTRAMIDE B], for which the IC50 in [1] came out at 2.1 µg/mL (≈ 2.97 µM); in experiment [2], 0.2 µg/mL (≈ 0.283 µM); in experiment [3], 1.16 µg/mL (≈ 1.64 µM); in [4], 1.2 µg/mL (≈ 1.7 µM); in experiment [5], 0.71 µg/mL (≈ 1 µM); in experiment [6] it was 0.32 µg/mL (≈ 0.453 µM). Moreover, the outcome in [7] was Active.

With `C/C=C/C(=O)C[C@H]1CC[C@H](C)[C@H](CC(=O)NC[C@H](O)[C@H](C)C(=O)NCCC[C@H]2O[C@@]3(CCC[C@@H](CC[C@H](C)/C=C(\C)C(C)=O)O3)CC[C@@H]2C)O1` [BISTRAMIDE C], the IC50 in [1] was 0.65 µg/mL (≈ 0.925 µM); in [2], 0.02 µg/mL (≈ 0.0285 µM); in experiment [3] it was 0.05 µg/mL (≈ 0.0711 µM); in [4], 0.06 µg/mL (≈ 0.0854 µM); in experiment [5], 0.5 µg/mL (≈ 0.711 µM); in experiment [6], 0.05 µg/mL (≈ 0.0711 µM). For the same compound, the outcome in [7] was Active.

For the compound `C/C=C/[C@H](O)CC1CCC(C)C(CC(=O)NCC(O)C(C)C(=O)NCCCC2OC3(CCCC(CCC(C)/C=C(\C)C(C)O)O3)CCC2C)O1` (stereo partly specified) [BISTRAMIDE D], the concentration for half-maximal inhibition (IC50) stood at 10 µg/mL (≈ 14.1 µM) in experiment [1]; 0.36 µg/mL (≈ 0.509 µM) in experiment [2]; 5.82 µg/mL (≈ 8.23 µM) in [3]; 0.1 µg/mL (≈ 0.141 µM) in experiment [4]; 2.76 µg/mL (≈ 3.9 µM) in [5]; 3.43 µg/mL (≈ 4.85 µM) in experiment [6]. For the same compound, the result in [7] was Active. Moreover, the T/C in experiment [11] is listed as 53%.

Take `C/C=C/C(O)C/C=C/CC(C)C(O)CC(=O)NCC(O)C(C)C(=O)NCCCC1OC2(CCCC(CCC(C)/C=C(\C)C(C)O)O2)CCC1C` (stereo unspecified) [BISTRAMIDE K]: the IC50 in experiment [1] is more than 10 µg/mL; in experiment [2], 0.57 µg/mL (≈ 0.806 µM); in experiment [3], more than 10 µg/mL; in experiment [4], 1.9 µg/mL (≈ 2.69 µM); in [5], 5.6 µg/mL (≈ 7.92 µM); in experiment [6], 3.23 µg/mL (≈ 4.57 µM). Besides, the result in experiment [12] was Active. Besides, in [13], the T/C came out at 49%.

Turning to `Sc1ncnc2nc[nH]c12` [MERCAPTOPURINE ANHYDROUS], the IC50 worked out at 0.55 µg/mL (≈ 3.61 µM) in [1]; 0.7 µg/mL (≈ 4.6 µM) in [2]; 0.26 µg/mL (≈ 1.71 µM) in experiment [3]; 0.8 µg/mL (≈ 5.26 µM) in [4]; 0.87 µg/mL (≈ 5.72 µM) in experiment [5]; 0.79 µg/mL (≈ 5.19 µM) in experiment [6].
